Where a SMILES comes first, the peptide text is derived from it. [ ]: non-standard residue; d: D form. The star is where a group is joined. Cbz = O=C(OCc1ccccc1)*
What was measured:
[1] = biological target: Metabotropic glutamate receptor 3 (Rattus norvegicus) (UniProt P31422); assay: Antagonistic activity against Glutamate receptor in rat spinal cord at concentration of 50 uM.; format: functional, tissue-based
In short: (§1)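 Neonatal hemisectioned spinal cord from Wistar rats (Alderley Park strain, 2-7 days old), anaesthetised with intraperitoneal urethane (25% w/v, […]) and then decapitated. Cord superfused with oxygenated medium at 1 mL/min. Agonist (SP, SP(6-11), glutamate or carbachol) applied as 2-mL doses in the superfusate. Antagonist superfused for at least 15 min before agonists were retested. Read-out: % change in ventral root–cord DC potential response amplitude.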

[2] = biological target: Metabotropic glutamate receptor 3 (Rattus norvegicus) (UniProt P31422); assay: Antagonistic activity against Glutamate receptor in spinal rat cord at concentration of 25 uM.; format: functional; in short: as §1
[3] = biological target: Metabotropic glutamate receptor 3 (Rattus norvegicus) (UniProt P31422); assay: Antagonistic activity against Glutamate receptor in spinal rat cord at concentration of 5 uM.; format: functional; in short: as §1
[4] = biological target: Substance-P receptor (Cavia porcellus) (UniProt P30547); assay: Antagonistic activity against Substance P(6-11) receptor in guinea pig ileum at concentration of 5 uM.; format: functional, tissue-based
In short: (§2)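 Distal ileum from Dunkin-Hartley guinea pigs (300-350 g, both sexes) in a Krebs organ bath at 37 °C, gassed with 95% O2/5% CO2. Agonist (SP or SP(6-11)) dose-response curves run on a 3-min cycle with 1-min contact, with and without antagonist. Dose ratio = agonist EC50 with antagonist / EC50 alone. At least two preparations per compound; ratios below 2 taken as insignificant.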

[5] = biological target: Substance-P receptor (Rattus norvegicus) (UniProt P14600); assay: Antagonistic activity against Substance P receptor in rat spinal cord at concentration of 5 uM.
[6] = biological target: Substance-P receptor (Rattus norvegicus) (UniProt P14600); assay: Antagonistic activity against Substance P receptor in rat spinal cord at concentration of 25 uM.
[7] = biological target: Substance-P receptor (Rattus norvegicus) (UniProt P14600); assay: Antagonistic activity against Substance P receptor in rat spinal cord at concentration of 50 uM.
[8] = biological target: Substance-P receptor (Rattus norvegicus) (UniProt P14600); assay: Antagonistic activity against Substance P(6-11) receptor in rat spinal cord at concentration of 5 uM.
[9] = biological target: Substance-P receptor (Rattus norvegicus) (UniProt P14600); assay: Antagonistic activity against Substance P(6-11) receptor in rat spinal cord at concentration of 25 uM.
[10] = biological target: Substance-P receptor (Rattus norvegicus) (UniProt P14600); assay: Antagonistic activity against Substance P(6-11) receptor in rat spinal cord at concentration of 50 uM.
[11] = biological target: Metabotropic glutamate receptor 3 (Rattus norvegicus) (UniProt P31422); assay: Antagonistic activity against Glutamate receptor in rat spinal cord at concentration of 25 uM.; format: functional, tissue-based; in short: as §1
[12] = biological target: Substance-P receptor (Cavia porcellus) (UniProt P30547); assay: Evaluated in vitro for percent agonist activity in guinea pig ileum (substance P receptor); format: functional, tissue-based
[13] = biological target: Substance-P receptor (Cavia porcellus) (UniProt P30547); assay: Antagonistic activity against Substance P(6-11) receptor in guinea pig ileum at concentration of 47 uM.; format: functional, tissue-based; in short: as §2
[14] = biological target: Substance-P receptor (Cavia porcellus) (UniProt P30547); assay: Antagonistic activity against Substance P(6-11) receptor in guinea pig ileum at concentration of 6.4 uM.; format: functional, tissue-based; in short: as §2
[15] = biological target: Substance-P receptor (Cavia porcellus) (UniProt P30547); assay: Antagonistic activity against Substance P receptor in guinea pig ileum at concentration of 47 uM.; format: functional, tissue-based; in short: as §2
[16] = biological target: Substance-P receptor (Cavia porcellus) (UniProt P30547); assay: Antagonistic activity against Substance P receptor in guinea pig ileum at concentration of 6.4 uM.; format: functional, tissue-based; in short: as §2
[17] = biological target: Substance-P receptor (Cavia porcellus) (UniProt P30547); assay: Antagonistic activity against Substance P in guinea pig ileum at concentration of 1 uM.; format: functional, tissue-based; in short: as §2
[18] = biological target: Substance-P receptor (Cavia porcellus) (UniProt P30547); assay: Antagonistic activity against Substance P(6-11) receptor in guinea pig ileum at concentration of 10 uM.; format: functional, tissue-based; in short: as §2
[19] = biological target: Substance-P receptor (Cavia porcellus) (UniProt P30547); assay: Antagonistic activity against Substance P(6-11) receptor in guinea pig ileum at concentration of 1 uM.; format: functional, tissue-based; in short: as §2
[20] = biological target: Substance-P receptor (Cavia porcellus) (UniProt P30547); assay: Antagonistic activity against Substance P in guinea pig ileum at concentration of 10 uM.; format: functional, tissue-based; in short: as §2
[21] = biological target: Metabotropic glutamate receptor 3 (Rattus norvegicus) (UniProt P31422); assay: Antagonistic activity against Glutamate receptor in rat spinal cord at concentration of 10 uM.; format: functional, tissue-based
In short: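 Cord superfused with oxygenated medium at 1 mL/min. Agonist (SP, SP(6-11), glutamate or carbachol) applied as 2-mL doses in the superfusate. Antagonist superfused for at least 15 min before agonists were retested. Read-out: % change in ventral root–cord DC potential response amplitude.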

[22] = biological target: Substance-P receptor (Rattus norvegicus) (UniProt P14600); assay: Antagonistic activity against Substance P(6-11) receptor in rat spinal cord at concentration of 10 uM.
[23] = biological target: Substance-P receptor (Cavia porcellus) (UniProt P30547); assay: Antagonistic activity against Substance P receptor in guinea pig ileum at concentration of 14 uM.; format: functional, tissue-based; in short: as §2
[24] = biological target: Substance-P receptor (Cavia porcellus) (UniProt P30547); assay: Antagonistic activity against Substance P(6-11) receptor in guinea pig ileum at concentration of 14 uM.; format: functional, tissue-based; in short: as §2
[25] = biological target: Substance-P receptor (Cavia porcellus) (UniProt P30547); assay: In vitro percent agonist activity in guinea pig ileum.; format: functional, tissue-based
In short: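 Distal ileum from Dunkin-Hartley guinea pigs (300-350 g, either sex) in a 5-mL organ bath of Krebs solution at 37 °C, gassed with 95% O2/5% CO2. Dose-response curves were run on a 3-min cycle with 1-min agonist contact and washout. Agonist activity is expressed as a percentage of substance P.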

Substance-P receptor (Cavia porcellus), sequence (P30547 whole entry): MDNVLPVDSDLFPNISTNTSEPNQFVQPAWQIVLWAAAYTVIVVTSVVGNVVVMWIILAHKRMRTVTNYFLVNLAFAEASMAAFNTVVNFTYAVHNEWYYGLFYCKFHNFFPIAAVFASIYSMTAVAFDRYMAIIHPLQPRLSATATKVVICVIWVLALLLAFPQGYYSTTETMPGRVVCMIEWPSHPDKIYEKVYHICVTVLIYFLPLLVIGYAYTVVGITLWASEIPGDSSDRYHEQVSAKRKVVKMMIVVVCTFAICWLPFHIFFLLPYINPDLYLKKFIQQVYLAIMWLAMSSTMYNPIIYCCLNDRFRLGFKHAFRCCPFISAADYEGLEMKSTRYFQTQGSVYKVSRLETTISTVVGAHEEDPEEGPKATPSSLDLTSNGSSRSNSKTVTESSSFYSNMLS
Substance-P receptor (Rattus norvegicus), sequence (P14600 whole entry, looked up): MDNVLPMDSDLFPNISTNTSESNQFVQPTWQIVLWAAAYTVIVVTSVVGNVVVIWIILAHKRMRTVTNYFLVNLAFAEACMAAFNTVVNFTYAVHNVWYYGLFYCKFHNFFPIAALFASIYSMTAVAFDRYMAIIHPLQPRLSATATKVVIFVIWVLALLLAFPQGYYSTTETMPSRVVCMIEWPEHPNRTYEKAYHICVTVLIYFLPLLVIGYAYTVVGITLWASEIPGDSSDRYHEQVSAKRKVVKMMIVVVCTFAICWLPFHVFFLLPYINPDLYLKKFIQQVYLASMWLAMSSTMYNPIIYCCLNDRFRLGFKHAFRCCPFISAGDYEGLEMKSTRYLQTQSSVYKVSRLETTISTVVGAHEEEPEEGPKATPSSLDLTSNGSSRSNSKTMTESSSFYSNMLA
Metabotropic glutamate receptor 3 (Rattus norvegicus), sequence (P31422 23-879 limits assumed): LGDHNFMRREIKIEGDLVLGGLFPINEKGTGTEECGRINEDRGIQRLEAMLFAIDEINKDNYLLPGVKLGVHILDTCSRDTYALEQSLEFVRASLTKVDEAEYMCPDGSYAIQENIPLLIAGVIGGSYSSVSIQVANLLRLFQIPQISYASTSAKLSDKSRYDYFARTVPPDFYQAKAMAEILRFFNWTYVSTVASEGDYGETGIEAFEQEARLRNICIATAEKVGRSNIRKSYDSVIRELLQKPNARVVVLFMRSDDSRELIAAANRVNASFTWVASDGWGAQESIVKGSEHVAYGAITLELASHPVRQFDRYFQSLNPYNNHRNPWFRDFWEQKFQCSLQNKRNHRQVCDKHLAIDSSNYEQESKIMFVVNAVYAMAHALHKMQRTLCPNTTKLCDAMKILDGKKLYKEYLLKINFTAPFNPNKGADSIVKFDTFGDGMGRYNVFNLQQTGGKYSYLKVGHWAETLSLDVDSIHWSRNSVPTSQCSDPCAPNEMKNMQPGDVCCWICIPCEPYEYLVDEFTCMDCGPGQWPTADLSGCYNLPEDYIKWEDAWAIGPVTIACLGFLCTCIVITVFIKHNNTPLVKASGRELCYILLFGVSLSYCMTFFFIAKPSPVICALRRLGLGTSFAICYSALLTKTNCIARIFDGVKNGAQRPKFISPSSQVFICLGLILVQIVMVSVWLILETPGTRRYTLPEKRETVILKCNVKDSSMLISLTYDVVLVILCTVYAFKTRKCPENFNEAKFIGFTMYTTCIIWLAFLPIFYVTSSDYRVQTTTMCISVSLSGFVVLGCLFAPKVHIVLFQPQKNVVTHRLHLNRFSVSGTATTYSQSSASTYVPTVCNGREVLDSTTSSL

Change in amplitude response [1] [%] | Change in amplitude response [6] [%] | Change in amplitude response [7] [%] | Change in amplitude response [9] [%] | Change in amplitude response [10] [%] | Change in amplitude response [11] [%] | SP [12] [%] | Activity [18] [dose ratio] | SMILES | other results
 | 30 |  | -55 |  | 7 | 0 |  | CSCC[C@@H](NC(=O)[C@H](CC(C)C)NC(=O)[C@@H](Cc1c[nH]c2ccccc12)NC(=O)[C@H](Cc1c[nH]c2ccccc12)NC(=O)[C@@H](Cc1c[nH]c2ccccc12)NC(=O)[C@H](CCC(N)=O)NC(=O)[C@H](CCC(N)=O)NC(=O)[C@@H]1CCCN1C(=O)[C@H](CCCCN)NC(=O)[C@@H]1CCCN1C(=O)[C@@H](N)CCCN=C(N)N)C(=O)O | Activity [13]: 16.1 dose ratio; Activity [14]: 2 dose ratio; Activity [15]: 10.3 dose ratio; Activity [16]: 3.1 dose ratio
 |  |  |  |  |  | 0.004 |  | COC(=O)[C@@H](CCSC)NC(=O)[C@H](CC(C)C)NC(=O)CNC(=O)[C@H](Cc1ccccc1)NC(=O)[C@H](Cc1ccccc1)NC(=O)[C@@H]1CCCN1C(=O)[C@H]1CCCN1C(=O)[C@@H]1CCCN1C(=O)[C@H](CCCCNC(=O)OCc1ccccc1)NC(=O)[C@@H]1CCCN1C(=O)[C@H](CCCN=C(N)N)NC(=O)OCc1ccccc1 | Activity [23]: < 2 dose ratio; Activity [24]: < 2 dose ratio

Further lines, the molecule ahead of its results:

SMILES | Change in amplitude response [1] [%] | Change in amplitude response [6] [%] | Change in amplitude response [7] [%] | Change in amplitude response [9] [%] | Change in amplitude response [10] [%] | Change in amplitude response [11] [%] | SP [12] [%] | Activity [18] [dose ratio] | other results
COC(=O)[C@@H](CCSC)NC(=O)[C@H](CC(C)C)NC(=O)[C@@H](Cc1c[nH]c2ccccc12)NC(=O)[C@H](Cc1c[nH]c2ccccc12)NC(=O)[C@@H](Cc1c[nH]c2ccccc12)NC(=O)[C@H](CCC(N)=O)NC(=O)[C@H](CCC(N)=O)NC(=O)[C@@H]1CCCN1C(=O)[C@H](CCCCN)NC(=O)[C@@H]1CCCN1C(=O)[C@@H](N)CCCN=C(N)N | 27 | 21 | -19 | -87 | -87 |  |  |  | Change in amplitude response [2]: 29%; Change in amplitude response [3]: -3%; Activity [4]: 8.1 dose ratio; Change in amplitude response [5]: 32%; Change in amplitude response [8]: -42%
CSCC[C@@H](NC(=O)[C@H](CC(C)C)NC(=O)CNC(=O)[C@H](Cc1c[nH]c2ccccc12)NC(=O)[C@@H](Cc1c[nH]c2ccccc12)NC(=O)[C@H](CCC(N)=O)NC(=O)[C@H](CCC(N)=O)NC(=O)[C@@H]1CCCN1C(=O)[C@H](CCCCNC(=O)OCc1ccccc1)NC(=O)[C@@H]1CCCN1C(=O)[C@H](CCCN=C(N)N)NC(=O)OCc1ccccc1)C(=O)O |  |  |  |  |  |  | 0 | 18 | Activity [17]: 1.1 dose ratio; Activity [19]: 1.8 dose ratio; Activity [20]: 14.6 dose ratio
COC(=O)[C@@H](CCSC)NC(=O)[C@H](CC(C)C)NC(=O)CNC(=O)[C@@H](Cc1c[nH]c2ccccc12)NC(=O)[C@@H](Cc1c[nH]c2ccccc12)NC(=O)[C@H](CCC(N)=O)NC(=O)[C@H](CCC(N)=O)NC(=O)[C@@H]1CCCN1C(=O)[C@H](CCCCNC(=O)OCc1ccccc1)NC(=O)[C@@H]1CCCN1C(=O)[C@H](CCCN=C(N)N)NC(=O)OCc1ccccc1 (Cbz-RPK(Cbz)PQQ[dW][dW]GL[dM]-OMe) | 11 |  | 8.3 | -77 | -75 | -13 | 0 | 90 | Change in amplitude response [21]: -3%; Change in amplitude response [22]: -33%
COC(=O)[C@@H](CCSC)NC(=O)[C@H](CC(C)C)NC(=O)[C@@H](Cc1c[nH]c2ccccc12)NC(=O)[C@H](Cc1c[nH]c2ccccc12)NC(=O)[C@@H](Cc1c[nH]c2ccccc12)NC(=O)[C@H](CCC(N)=O)NC(=O)[C@H](CCC(N)=O)NC(=O)[C@@H]1CCCN1C(=O)[C@H](CCCCNC(=O)OCc1ccccc1)NC(=O)[C@@H]1CCCN1C(=O)[C@H](CCCN=C(N)N)NC(=O)OCc1ccccc1 |  |  |  |  |  |  |  |  | SP [25]: 0%
